This is a sample that favours compounds with a hit; in the whole collection about 1.7% have one here.
STEP block – STEP phosphatase inhibitors, primary screen, biochemical, fluorescence intensity, uHTS; 0.25% of 360,000 active; recombinant STEP, OMFP fluorogenic substrate; Tyrosine-protein phosphatase non-receptor type 5 (Homo sapiens), P54829; inhibition, % at 20 µM;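 active means inhibition at 20 µM, scaled per plate between control wells, above about 37%, limit read from the data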
Target sequence (P54829 whole entry, looked up): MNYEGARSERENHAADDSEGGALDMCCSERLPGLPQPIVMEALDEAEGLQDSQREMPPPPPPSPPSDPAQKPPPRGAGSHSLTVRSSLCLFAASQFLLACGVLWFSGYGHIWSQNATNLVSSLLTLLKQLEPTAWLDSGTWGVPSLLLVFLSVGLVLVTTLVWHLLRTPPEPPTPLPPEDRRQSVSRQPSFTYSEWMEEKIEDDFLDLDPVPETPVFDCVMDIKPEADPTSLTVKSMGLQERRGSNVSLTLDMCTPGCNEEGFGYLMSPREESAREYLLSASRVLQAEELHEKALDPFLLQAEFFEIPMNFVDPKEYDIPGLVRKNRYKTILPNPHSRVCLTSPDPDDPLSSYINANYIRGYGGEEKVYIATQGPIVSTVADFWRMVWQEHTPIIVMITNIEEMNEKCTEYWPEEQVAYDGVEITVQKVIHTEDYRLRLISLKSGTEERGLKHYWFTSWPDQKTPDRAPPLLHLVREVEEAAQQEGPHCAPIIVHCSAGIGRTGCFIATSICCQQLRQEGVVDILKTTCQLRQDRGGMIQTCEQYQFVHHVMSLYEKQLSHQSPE
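System: STEP (striatal-enriched tyrosine phosphatase) enzyme, cell-free; medium: Bis-Tris pH 6.0 buffer with DTT, detergent; dosing: 20 µM, 1% DMSO; times: reaction 20 min, ambient temperature; detection: fluorescence, 480/540 nm; read-out basis: normalized % inhibition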
DNMT1 block – human DNMT1 methyltransferase inhibitors, primary screen, biochemical, molecular beacon, fluorescence, HinP1I cleavage, uHTS; 0.83% of 360,000 active; inhibition (reported as % activation of signal), % at 10 µM; AID 588458, 2011; DNA (cytosine-5)-methyltransferase 1 (Homo sapiens), P26358; in the data active means inhibition above about 50%
Scp-1 inhibitor – Scp-1 phosphatase inhibitors, primary screen, biochemical, colorimetric, uHTS; AID 493091, 2011; Carboxy-terminal domain RNA polymerase II polypeptide A small phosphatase 1 (Homo …; Recombinant Scp1, phosphopeptide, malachite green phosphate absorbance; inhibition, % at 20 µM; 0.88% of 340,000 active;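 active means inhibition above about 50% at 20 µM, limit read from the data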
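Test system: SCP-1 catalytic domain; Buffer or medium: Acidic Tris acetate buffer with magnesium and detergent; Also added: Phosphorylated 17-residue peptide substrate; Compound: single 20 µM dose, 1% DMSO; Schedule: enzyme reaction 45 min at room temperature, colour 5 min, stabilisation 30 min; Signal: Phosphate-binding colour reagent, absorbance read at 630 nm.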
SUMO1-SIM PPI – modulators of SUMO1 protein-protein interactions, primary screen, biochemical, uHTS; Small ubiquitin-related modifier 1 (Homo sapiens), P63165; SUMO1 binding to a labelled peptide, TR-FRET, 1 h; inhibition, % at 20 µM; 0.33% of 360,000 active; AID 602429, 2012; in the data active means inhibition above about 37%
Target sequence (P63165 whole entry, looked up): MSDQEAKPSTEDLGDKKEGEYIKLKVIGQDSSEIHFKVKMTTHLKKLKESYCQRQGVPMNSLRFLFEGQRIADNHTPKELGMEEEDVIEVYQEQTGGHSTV
LMPTP block – LMPTP phosphatase inhibitors, primary screen, biochemical, fluorescence intensity, uHTS; Low molecular weight phosphotyrosine protein phosphatase (Homo sapiens), P24666; recombinant LMPTP-A, OMFP fluorogenic substrate; 0.22% of 360,000 active; inhibition, % at 20 µM;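 active means compounds that cut the enzyme signal by at least half of the control window in the single-dose screen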
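material = LMPTP-A | quantity = 0.625 nM enzyme | reagent = OMFP substrate, 400 µM final | buffer or medium = Bis-Tris pH 6.0, DTT, detergent | detection = endpoint fluorescence intensity from OMFP dephosphorylation | dosing = single 20 µM dose | read-out basis = % inhibition relative to no-enzyme and uninhibited control wells | control set = no-enzyme and uninhibited controls | timing = 50 min at room temperature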
STEP conf – STEP phosphatase inhibitor hit confirmation, biochemical, fluorescence intensity, single concentration | 32% of 520 active | recombinant STEP, OMFP fluorogenic substrate | shares compounds with STEP block | AID 623866, 2012 | inhibition, % at 20 µM; call rule not given here
Large screens that a line does not name were inactive (follow-up assays come after a bar, where shown).

CC(=O)NCCNc1nc2cc(-c3ccsc3)sc2c(=O)n1C	none (no result: Scp-1 inhibitor)
CC(C)c1ccc(N2C(=O)C(Cl)=C(N3CCOCC3)C2=O)cc1	STEP block 42 | STEP conf inactive
Cc1cc2c(cc1C)-c1nnnn1C(N1CCCC1)C(=O)N2 (centres undefined)	none (no result: STEP block, DNMT1 block, Scp-1 inhibitor)
COc1ccc(N(CC(=O)NCc2ccco2)S(=O)(=O)c2ccc(C)cc2)cc1OC	none
O=C(N/N=C/c1ccc(F)cc1)c1ccc(Br)cc1	none
CC(=O)c1c(C)[nH]c(C(=O)COC(=O)c2ccc3c(=O)n4c(nc3c2)CCC4)c1C	none
S=c1[nH]nc(-c2cccnc2)n1/N=C/c1ccccc1	STEP block 49.3 | STEP conf inactive
COc1ccc(Br)cc1/C=C/C(=O)NC(=S)Nc1ccc(Cl)c(C(=O)O)c1	STEP block 62 | STEP conf inactive
COC(=O)c1c(NC(=O)CN2C(=O)NC3(CCC(C)CC3)C2=O)sc2c1CCC2 (centres undefined)	none
COc1ccc(CCNC(=O)Nc2ccc(F)cc2F)cc1OC	none
CCN(CC)c1ccc2cc(C(N)=O)c(=O)oc2c1	none
Cc1ccc(NC(=S)N(CCN(C)C)Cc2cccs2)c(C)c1	STEP block 72 | STEP conf 42
COc1ccc(-c2csc(NC(C)c3nc4cc(C(F)(F)F)ccc4n3CCOCCO)n2)cc1 (centres undefined)	STEP block 44 | STEP conf inactive
NS(=O)(=O)c1cc(C(=O)OCC(=O)N2CCOCC2)ccc1Cl	none
CCOC(=O)c1c(C)[nH]c(C(=O)OCC(=O)Nc2ccc(OC)c(Cl)c2)c1C	none
CCCCN(C(C)=O)c1ccc(S(=O)(=O)NC2=NCCCCC2)cc1NC(C)=O	none
CN1CCN(C(=S)C(=O)Nc2ccccc2)CC1	STEP block 41 | STEP conf inactive
CC1(C)CC(=O)C=C(NNC(=O)c2ccc(N)cc2)C1	STEP block 120.3 | STEP conf inactive
Cc1ccc(C(=O)N2CCC(N3CCC(C(=O)N4CCOCC4)CC3)CC2)cc1C	none
CN1CCN(C(=S)C(=O)Nc2ccc(Br)cc2)CC1	STEP block 94 | STEP conf 77
COc1ccc(C(=O)Nc2ccc(/C(C)=N/NC(=O)c3ccncc3)cc2)cc1	STEP block 82, LMPTP block 54 (no result: Scp-1 inhibitor) | STEP conf inactive
C/C(CC(=O)Nc1ccc2c(c1)OCCO2)=N\NC(=O)COc1ccccc1C	STEP block 50.0 | STEP conf inactive
CC1(C)CC(NC(=S)Nc2ccc(S(N)(=O)=O)cc2)CC(C)(C)N1	STEP block 63 | STEP conf inactive
CS(=O)(=O)N(Cc1ccc(C(=O)NCCSc2ccccn2)cc1)c1ccccc1	STEP block 43.6 | STEP conf inactive
COc1ccc(/C=C/C(=O)Oc2ccc(/C=N\NC(=O)c3ccc(F)cc3)cc2)cc1	none
COc1ccc(C(=O)Nc2cc(-c3ccc(C)cc3)no2)cc1	STEP block 94 | STEP conf inactive
CCOC(=O)C1=CN(Cc2ccco2)S(=O)(=O)N(C)C1c1ccc2ccccc2c1 (centres undefined)	none
COc1ccc(C#Cc2c(-c3ccccc3)n(C)c3ccccc23)cc1	none
COCCN(C(=S)Nc1c(C)cc(C)cc1C)C(C)c1cccnc1 (centres undefined)	STEP block 50 | STEP conf 21
CCOc1ccc(C(=S)N2CCN(C)CC2)cc1	STEP block 81.2 | STEP conf 48.2
O=C(COc1ccc(/C=N/NC(=O)c2ccncc2)cc1)Nc1ccc([N+](=O)[O-])cc1	STEP block 80, SUMO1-SIM PPI 42 | STEP conf 84
Cc1ccccc1/C=N/Nc1nc2ccccc2c(=O)n1O	STEP block 76 | STEP conf inactive
COCCNC(=S)NNC(=O)c1cc(C2CC2)nc2ccccc12	none
O=C(Oc1ccc2ccc(=O)oc2c1)c1ccccc1	none
COc1ccc(/C=N/NC(=O)c2nnn(-c3nonc3N)c2CN(C)c2ccccc2)cc1	STEP block 72.7 | STEP conf inactive
COc1ccc(S(=O)(=O)CCC(=O)N2CCN(c3ccc([N+](=O)[O-])cc3)CC2)cc1	none
COC(=O)[C@]12CCCCC=C1N(Cc1ccc3c(c1)OCO3)C(=O)[C@H](CC(=O)NCC1CCCCC1)C2	none (no result: STEP block, DNMT1 block, Scp-1 inhibitor)
COc1ccc(/C=C\c2nc(O)c([N+](=O)[O-])c(=O)[nH]2)cc1O	none
CCN(CC)S(=O)(=O)c1ccc2oc(C(=O)NCc3ccc(C)cc3)c(C)c2c1	STEP block 60.7 | STEP conf inactive
COc1ccccc1NC(=O)CCS(=O)(=O)c1ccc2c(c1)NC(=O)C(C)S2 (centres undefined)	STEP block 61.6 | STEP conf inactive
CC(=O)NC(c1cccc(F)c1)c1nc(-c2cccc(C(F)(F)F)c2)cs1 (centres undefined)	none (no result: Scp-1 inhibitor)
Cc1ccc(C(=O)n2c(-c3ccccc3)cnc2SCC(=O)Nc2ccccc2)cc1	STEP block 73 | STEP conf inactive
CCN1CCN(C(=S)c2ccc([N+](=O)[O-])cc2)CC1	STEP block 61.7 | STEP conf inactive
Cc1cccc(NC(=O)c2cc3c(=O)n4ccccc4nc3s2)c1	STEP block 84 | STEP conf inactive
CCCCNS(=O)(=O)c1cc(-c2nn(C)c(=O)c3ccccc23)ccc1C	STEP block 58 | STEP conf inactive
COC(=O)C1=CN(c2ccc(Oc3ccccc3)cc2)C(N)=C(C#N)C1c1ccccc1 (centres undefined)	none (no result: STEP block, DNMT1 block, Scp-1 inhibitor)
CCn1c(CC(=O)Nc2ccccc2)nnc1SCc1nc2ccccc2c(=O)[nH]1	none
CC(C)Oc1ccc(OCCCN2CCCCCC2)cc1	STEP block 53 | STEP conf inactive
CCN1CCN(C(=S)c2ccc(Cl)cc2)CC1	STEP block 95.0 | STEP conf 63.3
COC(=O)c1ccc(NC(=O)CCS(=O)(=O)c2ccc3c(c2)NC(=O)C(C)S3)cc1 (centres undefined)	none
O=C(NCC1CC1)C1Cc2c(-c3ccccc3Oc3ccccc3)ccnc2O1 (centres undefined)	none (no result: Scp-1 inhibitor)
O=C(c1ccccc1Br)N1CCc2c([nH]c3ccccc23)C1	none
N/C(=N\OC(=O)c1cccc2ccccc12)c1cccc([N+](=O)[O-])c1	STEP block 61.7 | STEP conf 23.7
C#CCOCCOCCOCCNc1nc(N2CCN(C(=O)CCCCCCCCCCNC(=O)[C@H](CCCCN)n3cc(CCCC(=O)O)nn3)CC2)nc(N2CCN(C(=O)CCCCCCCCCCNC(=O)[C@H](CCCN=C(N)N)n3cc(C[C@@H](C)CC)nn3)CC2)n1	none
CCCCCCC(=O)N1CCN(c2cc3c(cc2F)c(=O)c(C(=O)O)cn3CC)CC1	none
